In article PMC9605878 (Cell Chemical Biology, 2022):
Values after ≈ are worked out from the molar mass of the structure shown. Read-outs that look alike come from different tables or passages of the source. Each block holds one molecule with its values, some of them ahead of it.

Tests used:
S. aureus strain RN6390B = experiment: S. aureus MIC, broth microdilution; type: cell-based, Staphylococcus aureus
How it was run: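 Broth microdilution MIC in Müller–Hinton broth at 37°C; S. aureus also tested in MHB containing 10% FBS.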

S. aureus membranes [1] = experiment: Membrane dipole potential; type: binding, Staphylococcus aureus; conditions: for change in membrane dipole potential: fixed concentration 40 μM, fluorescence ratio R(460/520)
How it was run: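 Isolated S. aureus membranes labelled with the dipole-potential probe di-8-ANEPPS. Dipole potential change followed as fluorescence ratio R(460/520), at a fixed 40 μM per compound. Kd obtained from binding curves versus compound concentration by the dual-wavelength ratiometric method, with methanol included. Mean of three independent experiments ±SD.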

Staphylococcal cells = experiment: Dissipation of transmembrane potential; type: cell-based, Staphylococcus aureus; conditions: 10 μM test compound
How it was run: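 Staphylococcal cells suspended in 50 mM potassium phosphate buffer, pH 7, with 5 μM DiSC3(5). Fluorescence (ex 650, em 680 nm) monitored over 200 s. Test compound (10 μM) added once signal stabilised. Valinomycin (5 μM) then added for complete depolarisation. Novobiocin and chloramphenicol (10 μg/ml) served as negative controls. Three independent repeats, representative traces.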

PqsR = conditions: read-out: PqsR IC50; ref Ilangovan et al., 2013; cited from earlier work
[2] = test system: defibrinated rabbit red blood cells; experiment: Haemolytic activity; type: cell-based
How it was run: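 Defibrinated rabbit blood incubated in PBS for 60 min with test compound or Triton X-100 (positive control). Samples pelleted and supernatant A543 measured. Percent haemolysis calculated relative to the Triton X-100 control.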

[3] = test system: S. aureus strain USA300 JE2; experiment: Membrane permeabilization; type: cell-based, Staphylococcus aureus; conditions: 10 μM, relative to nisin 0.6 μM
How it was run: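 USA300 JE2 grown overnight in CYGP, washed in 100 mM phosphate buffer pH 7, resuspended to OD600 0.1 and exposed to test compound for 1 h at 37°C. Nisin (0.6 μM) used as positive control. Cell-free supernatant ATP measured by luminescence kit. For PI uptake, cells held in phosphate buffer pH 7 with PI (10 μg/ml), 10 min dark at RT, washed, then read (ex 575/em 630 nm). Mean of three experiments ±SD.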

S. aureus membranes [4] = conditions: read-out: Kd (membrane-active agent); ref Murray et al., 2014; cited from earlier work
Chrome azurol S = type: physicochemical; conditions: 50 μM, PBS pH 7.4
How it was run: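 PBS (pH 7.4) with test compound (50 μM), or without it as reference, mixed with an equal volume of CAS assay solution. A630 read after 15 min at room temperature. Siderophore units = […].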

[5] = test system: P. aeruginosa PAO1 in mixed biofilm with S. aureus SH1000; experiment: Mixed-species biofilm, P. aeruginosa component; type: cell-based, Pseudomonas aeruginosa; conditions: tobramycin alone (100 μg/mL, 4 h)
How it was run: (§1)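 GFP-tagged S. aureus SH1000 and mCherry-tagged P. aeruginosa PAO1 grown 16 h in RPMI-1640, diluted 1:100, regrown to OD600 ~0.5, then diluted to OD600 0.1 and 0.01 respectively. S. aureus seeded on glass coverslips for 1 h static, then P. aeruginosa added (10:1). Test compound (100 μM) or DMSO added; 48 h at 37°C. Where required, tobramycin (100 μg/mL) added for a further 4 h. Confocal imaging, biomass quantified per species; 3 experiments ±SD.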

[6] = test system: S. aureus SH1000 in mixed biofilm with P. aeruginosa PAO1; experiment: Mixed-species biofilm, S. aureus component; type: cell-based, Staphylococcus aureus; conditions: tobramycin alone (100 μg/mL, 4 h)
How it was run: as §1

[7] = S. aureus RN6390B, broth microdilution

Structure (SMILES): CCCCCCCc1nc2ccccc2c(=O)[nH]1 [Compound 1]
MIC (S. aureus strain RN6390B; [7]): >100 µM

Structure (SMILES): CCCCCCCCCc1nc2ccccc2c(=O)[nH]1 [Compound 2]
change in membrane dipole potential (S. aureus membranes [1]): little impact
MIC (S. aureus strain RN6390B; [7]): >100 µM

Structure (SMILES): CCCCCCCCCc1nc2cc(Cl)ccc2c(=O)[nH]1 [Compound 4, 7-Chloro-2-n-nonylquinazolin-4(3H)-one]
MIC (S. aureus strain RN6390B; Staphylococcus aureus, RN6390B): > 100 µM

Structure (SMILES): CCCCCCCC1Nc2ccccc2S(=O)(=O)N1 (stereo not shown) [Compound 5, 3-n-Heptyl-3,4-dihydro-2H-benzo[e][1,2,4]thiadiazine 1,1-dioxide]
S. aureus growth-inhibitory activity (S. aureus strain RN6390B): inactive
MIC (S. aureus strain RN6390B; Staphylococcus aureus, RN6390B): > 100 µM

Structure (SMILES): CCCCCCCCCC1Nc2ccccc2S(=O)(=O)N1 (stereo not shown) [Compound 6, 3-n-Nonyl-3,4-dihydro-2H-benzo[e][1,2,4]thiadiazine 1,1-dioxide]
S. aureus growth-inhibitory activity (S. aureus strain RN6390B): inactive
MIC (S. aureus strain RN6390B; Staphylococcus aureus, RN6390B): > 100 µM

Structure (SMILES): CCCCCc1nc2ccccc2c(=O)n1N [Compound 7]
MIC (S. aureus strain RN6390B; [7]): >100 µM

Structure (SMILES): CCCCCCCc1nc2ccccc2c(=O)n1N [Compound 8]
MIC (S. aureus strain RN6390B; [7]): >100 µM

Structure (SMILES): Cc1nc2ccccc2c(=O)n1N [Compound 17, 3-Amino-2-methylquinazolin-4(3H)-one]
MIC (S. aureus strain RN6390B; Staphylococcus aureus, RN6390B): > 100 µM

Structure (SMILES): CCCCCCCCCCCCCC(=O)C1=C(O)COC1=O [Compound C14-TOA, 3-tetradecanoyltetronic acid]
Kd (S. aureus membranes [4]): 4 µM

Structure (SMILES): NC[C@H]1O[C@H](O[C@H]2[C@H](O)[C@@H](O[C@H]3O[C@H](CO)[C@@H](O)[C@H](N)[C@H]3O)[C@H](N)C[C@@H]2N)[C@H](N)C[C@@H]1O [tobramycin]
reduction of P. aeruginosa biomass [5]: ~60%
S. aureus biomass [6]: clearly protected

More lines, main results first:

MIC (S. aureus strain RN6390B; [7]): >100 µM
Structure (SMILES): CCCCCCCCCc1nc2cc(F)ccc2c(=O)n1N [Compound 18]

change in membrane dipole potential (S. aureus membranes [1]): increased
MIC (S. aureus strain RN6390B; [7]): >100 µM
Structure (SMILES): CCCCCCCCCc1nc2cc(Cl)ccc2c(=O)n1N [Compound 19]
DiSC3(5) fluorescence / transmembrane potential (Staphylococcal cells): does not increase fluorescence
IC50 (PqsR): 5 µM
hemolytic activity [2]: not hemolytic

MIC (S. aureus strain RN6390B; [7]): >100 µM
Structure (SMILES): CCCCCCCCCc1nc2cc(F)c(F)cc2c(=O)n1N [Compound 22]

change in membrane dipole potential (S. aureus membranes [1]): greatest changes in dipole potential
Kd (S. aureus membranes [1]; read-out: Kd (membrane binding), binding curves, di-8-ANEPPS): 5.2 ± 0.3 µM
MIC (S. aureus strain RN6390B; Staphylococcus aureus, RN6390B): 12.5 µM (≈ 4.72 µg/mL)
Structure (SMILES): CCCCCCCCCc1nc2cc(Cl)ccc2c(=O)n1CCCCN [Compound 35, 3-(4-Aminobutyl)-7-chloro-2-n-nonylquinazolin-4(3H)-one]
DiSC3(5) fluorescence / transmembrane potential (Staphylococcal cells): increase in fluorescence
cellular ATP loss and PI uptake [3]: significant cellular ATP loss alongside the reciprocal uptake of PI

MIC (S. aureus strain RN6390B; [7]): >100 µM
Structure (SMILES): CCCCCCCCCc1nc2cc(F)ccc2c(=O)n1OC [Compound 39]

MIC (S. aureus strain RN6390B; [7]): >100 µM
MIC (S. aureus strain RN6390B; Staphylococcus aureus, RN6390B): > 100 µM
Structure (SMILES): CCCCCCCCCc1nc2cc(Cl)ccc2c(=O)n1CCO [Compound 45, 7-Chloro-3-(2-hydroxyethyl)-2-n-nonylquinazolin-4(3H)-one]

change in membrane dipole potential (S. aureus membranes [1]): little impact
Structure (SMILES): CCCCCCCCCc1[nH]c2ccccc2c(=O)c1O [Compound C9-PQS, reference compound]

iron-chelating properties (Chrome azurol S): sequestered iron
Structure (SMILES): CCCCCCCc1[nH]c2ccccc2c(=O)c1O [PQS, 2-Heptyl-3-hydroxy-4(1H)-quinolone]
